Screens: PubChem BioAssay, several laboratories
MIN6 prolif: inducers of beta-cell replication in MIN6 cells; MIN6 cells proliferation, ATPlite luminescence, 48 h; cells starved in 0.2% serum; 100% = growth in 10% serum; proliferation, % at 10 µM; actives 0.29% (n = 330,000);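 active = compounds whose signal lies at least 3.5 SD above the mean of all wells on their plate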
MC4R ag barr: activates human MC4R beta-arrestin recruitment; P32245; U2OS MC4R beta-arrestin complementation, luminescence; percent of melanotan II response, DMSO zero; activation, % at 8.9 µM; actives 0.98% (n = 360,000);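 active = activation above a per-plate cutoff, the mean activation of sample wells on that plate plus 3 SD, cut at about 8% in these data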
MC4R antag cAMP: human MC4R antagonism in cAMP assay | MC4R-expressing cells, MTII-stimulated cAMP, LANCE TR-FRET | actives 0.48% (n = 360,000) | AID 540295 | inhibition, % at 6.5 µM | P32245;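 active = inhibition above its plate's cutoff, the mean of tested wells on that plate plus 3 SD, cut at about 29% in these data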
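system = U2OS cells with stable human MC4R expression | also added = Melanotan II challenge after compound preincubation | dosing = one concentration, 6.5 µM nominal | incubation = compound 30 min, challenge 1 h, detection 1 h | measured by = TR-FRET with Eu-cAMP and labeled anti-cAMP, 671 nm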
TLR4-MyD88 BLA: TLR4-MyD88 interaction inhibition in cells; O00206+Q99836; actives 0.18% (n = 200,000); AID 861; inhibition, % at 8.4 µM; HeLa CL3-4 TLR4/MyD88 BLA complementation, FRET ratio; in the data active = inhibition above about 25%
TLR9-MyD88 block: inhibitors of human TLR9-MyD88 binding; CHO BLA complementation TLR9-MyD88, CCF4 FRET ratio; inhibition, % at 4.98 µM; actives 0.21% (n = 340,000); AID 504734;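 active = inhibition above the mean over all tested compounds plus 3 SD, cut at about 21% in these data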
NOD2-RIPK2 inh: NOD2-RIPK2 protein interaction inhibition; actives 0.38% (n = 360,000); inhibition, % at 4.98 µM; CHO BLA complementation NOD2-RIPK2, CCF4 ratio; O43353; in the data active = inhibition above about 21%
Target sequence (O43353 whole entry, looked up): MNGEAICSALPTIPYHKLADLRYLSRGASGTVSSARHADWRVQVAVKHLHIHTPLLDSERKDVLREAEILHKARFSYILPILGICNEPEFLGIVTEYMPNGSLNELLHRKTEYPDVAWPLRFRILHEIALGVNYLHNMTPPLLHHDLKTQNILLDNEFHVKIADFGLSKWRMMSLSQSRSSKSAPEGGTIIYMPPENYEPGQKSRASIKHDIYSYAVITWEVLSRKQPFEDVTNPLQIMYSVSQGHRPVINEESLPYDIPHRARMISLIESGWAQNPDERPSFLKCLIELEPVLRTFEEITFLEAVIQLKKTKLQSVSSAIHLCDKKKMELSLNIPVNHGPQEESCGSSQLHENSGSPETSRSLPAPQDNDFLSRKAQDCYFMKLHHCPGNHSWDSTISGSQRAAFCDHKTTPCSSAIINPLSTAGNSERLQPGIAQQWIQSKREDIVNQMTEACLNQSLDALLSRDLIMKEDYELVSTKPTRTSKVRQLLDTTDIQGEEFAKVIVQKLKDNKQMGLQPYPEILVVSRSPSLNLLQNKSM
TLR4 MyD88 cnf: confirmation of human TLR4-MyD88 binding inhibitors; HeLa CL3-4 BLA complementation, CCF4 FRET ratio; inhibition, % at 8.4 µM; AID 941; actives 50% (n = 350); shares compounds with TLR4-MyD88 BLA;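 active = mean inhibition across three repeat runs above about 25% carried over from the earlier screen, limit read from the data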
BLA inh HeLa: beta-lactamase inhibition flagged in TLR4-MyD88 counter-screen; shares compounds with TLR4-MyD88 BLA; HeLa BLA reporter, CCF4 FRET ratio; inhibition, % at 8.4 µM; actives 63% (n = 350);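 active = mean inhibition over three repeats above about 26% taken from the earlier screen, limit read from the data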;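 also: HeLa cells stably expressing beta-lactamase reporter as counterscreen for TLR4-MyD88 inhibitors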
TLR9-MyD88 conf: confirmation of human TLR9-MyD88 binding inhibitors | shares compounds with TLR9-MyD88 block | inhibition, % at 4.98 µM | CHO TLR9/MyD88 BLA complementation, CCF4 FRET ratio | actives 51% (n = 680);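 active = mean inhibition across three repeats above about 21% taken from the earlier screen, limit read from the data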;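 also: blue over green emission ratio reports constitutive TLR9 MyD88 association via BLA complementation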
BLA counter-1: non-selective beta-lactamase inhibitors in TLR9-MyD88 counter-screen; shares compounds with TLR9-MyD88 block; CHO-BLA cells, CCF4 FRET ratio, BLA reporter; actives 7% (n = 680); inhibition, % at 4.98 µM;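 active = mean inhibition above a 50% cutoff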;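 also: counterscreen of TLR9-MyD88 hits on CMV-driven BLA in CHO-K1 cells; higher means less blue over green ratio so more BLA blockade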
TLR9 CHO tox: CHO cell toxicity counter-screen for TLR9-MyD88 inhibitors; inhibition, % at 4.98 µM; actives 39% (n = 680); TLR9-MyD88 CHO cells cytotoxicity, luminescence; shares compounds with TLR9-MyD88 block; in the data active = inhibition above about 11%
NOD2-RIPK2 conf: confirmation of human NOD2-RIPK2 interaction inhibitors | shares compounds with NOD2-RIPK2 inh | CHO cells, NOD2-RIPK2 BLA complementation, CCF4 FRET | inhibition, % at 4.98 µM | actives 70% (n = 1,200) | AID 624370;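 active = mean inhibition across replicates above a set limit taken from the earlier primary screen, cut at about 21% in these data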
BLA counter-2: counter-screen for NOD2-RIPK2 interaction inhibitors: BLA reporter; shares compounds with NOD2-RIPK2 inh; CHO BLA reporter, CCF4 FRET ratio, counterscreen; inhibition, % at 4.98 µM; actives 57% (n = 1,200);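 active = mean inhibition above the low-control mean inhibition plus three low-control SD, cut at about 11% in these data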
Large screens that a line does not name were inactive (follow-up assays come after a bar, where shown). Most compounds without a hit are left out; they make up all but 2.1% or so of the library.

N#Cc1ccc(/C=C\c2nccc3c2[nH]c2ccccc23)cc1	TLR4-MyD88 BLA 33, TLR9-MyD88 block 21, NOD2-RIPK2 inh 26 | TLR4 MyD88 cnf inactive | BLA inh HeLa 54 | TLR9-MyD88 conf inactive | BLA counter-1 inactive | TLR9 CHO tox 13 | NOD2-RIPK2 conf 37 | BLA counter-2 56
Cc1nn(CC(=O)NC(=O)NC2CCCC(C)C2C)c(=O)c(C#N)c1C (centres undefined)	none (no result: TLR4-MyD88 BLA)
O=C(Cc1cccc(NC(=O)C2CCCN(C(=O)c3ccccc3)C2)c1)Nc1ccc(C(=O)N2CCOCC2)cc1 (centres undefined)	none (no result: MIN6 prolif, TLR4-MyD88 BLA)
CN(C)CCCN(C(=O)c1ccc([N+](=O)[O-])s1)c1nc2cc3c(cc2s1)OCCO3	none (no result: TLR4-MyD88 BLA)
Clc1ccc(-c2nc3cnccn3c2NC2CCCC2)cc1	TLR4-MyD88 BLA 32, TLR9-MyD88 block 24, NOD2-RIPK2 inh 25 | TLR4 MyD88 cnf inactive | BLA inh HeLa inactive | TLR9-MyD88 conf inactive | BLA counter-1 inactive | TLR9 CHO tox inactive | NOD2-RIPK2 conf 34 | BLA counter-2 34
COCCn1c(-c2ccc(OC)cc2)nc2ccccc21	none
N#C/C(=C\c1cn(Cc2ccc(F)cc2)c2ccccc12)C(=O)NCc1ccco1	MC4R ag barr 9.1, TLR4-MyD88 BLA 63, TLR9-MyD88 block 78, NOD2-RIPK2 inh 31 | TLR4 MyD88 cnf 73 | BLA inh HeLa 100 | NOD2-RIPK2 conf 82 | BLA counter-2 85
Cc1ccc(Sc2ncccc2C(=O)N(C)Cc2cccs2)c(C)c1	none (no result: TLR4-MyD88 BLA)
Cc1ccc(CNC(=O)[C@H]2C[C@@H]2[C@H](NP(=O)(c2ccccc2)c2ccccc2)c2ccccc2)o1	none
CCc1ccc(C(=O)NNC(=O)[C@H](C)NC(=O)c2ccco2)cc1	none (no result: TLR4-MyD88 BLA)
COc1ccc(NC(=S)N2CCCC2)c(OC)c1	none
Cc1ccc2nc(/C(C#N)=C\c3ccc([N+](=O)[O-])o3)[nH]c2c1	MC4R ag barr 766, TLR4-MyD88 BLA 84, TLR9-MyD88 block 24, NOD2-RIPK2 inh 27 | TLR4 MyD88 cnf 83 | BLA inh HeLa 96 | TLR9-MyD88 conf 57 | BLA counter-1 70 | TLR9 CHO tox 75 | NOD2-RIPK2 conf 86 | BLA counter-2 70
O=[N+]([O-])c1ccc(N/N=C/c2c[nH]c3ccccc23)cc1	TLR4-MyD88 BLA 40, TLR9-MyD88 block 44, NOD2-RIPK2 inh 36 | TLR4 MyD88 cnf 28 | BLA inh HeLa 53 | TLR9-MyD88 conf 29 | BLA counter-1 inactive | TLR9 CHO tox inactive | NOD2-RIPK2 conf 46 | BLA counter-2 47
CCN1CCN(c2ccc(NC(=O)c3ccc([N+](=O)[O-])o3)cc2Cl)CC1	TLR4-MyD88 BLA 30, NOD2-RIPK2 inh 31 (no result: MIN6 prolif) | TLR4 MyD88 cnf inactive | BLA inh HeLa inactive | NOD2-RIPK2 conf 25 | BLA counter-2 16
O=C1c2cccc3c([N+](=O)[O-])ccc(c23)C(=O)N1c1ccccn1	TLR4-MyD88 BLA 92, TLR9-MyD88 block 81, NOD2-RIPK2 inh 90 | TLR4 MyD88 cnf 91 | BLA inh HeLa 114 | TLR9-MyD88 conf 65 | BLA counter-1 85 | TLR9 CHO tox 99 | NOD2-RIPK2 conf 93 | BLA counter-2 87
O=S(=O)(c1ccc(NC(=S)N/N=C/c2c3ccccc3cc3ccccc23)cc1)N1CCOCC1	TLR4-MyD88 BLA 39, NOD2-RIPK2 inh 22 | TLR4 MyD88 cnf inactive | BLA inh HeLa 43 | NOD2-RIPK2 conf 49 | BLA counter-2 53
Cc1sc2ncnc(N3CCC(C(=O)Nc4ccc(S(N)(=O)=O)cc4)CC3)c2c1C	none (no result: TLR4-MyD88 BLA)
CCOc1ccc(/C=N/Nc2ccc(C(F)(F)F)cc2[N+](=O)[O-])cc1O	none
Cc1cc(Cl)n2c(nc3cc(F)c(F)cc32)c1C#N	TLR4-MyD88 BLA 75, TLR9-MyD88 block 71, NOD2-RIPK2 inh 63 (no result: MIN6 prolif) | TLR4 MyD88 cnf 72 | BLA inh HeLa 86 | TLR9-MyD88 conf 66 | BLA counter-1 54 | TLR9 CHO tox 101 | NOD2-RIPK2 conf 90 | BLA counter-2 82
Cc1ccc(-c2cc(-c3ccccc3)c3c(N)c(S(C)(=O)=O)sc3n2)cc1	TLR4-MyD88 BLA 28, TLR9-MyD88 block 46, NOD2-RIPK2 inh 35 | TLR4 MyD88 cnf 31 | BLA inh HeLa 50 | NOD2-RIPK2 conf 62 | BLA counter-2 71
Cc1ccc(-n2nc3ccc(NC(=O)c4ccc5c(c4)OCO5)cc3n2)cc1	none
O=c1c2ccccc2sn1-c1ccccc1F	none (no result: MIN6 prolif, TLR4-MyD88 BLA)
O=C1c2cccc3c(O)ccc(c23)C(=O)N1Cc1ccccc1	TLR4-MyD88 BLA 32, TLR9-MyD88 block 26, NOD2-RIPK2 inh 42 | TLR4 MyD88 cnf inactive | BLA inh HeLa 34 | NOD2-RIPK2 conf 46 | BLA counter-2 56
CCc1ccc2c(c1)C1(NN=C(c3cccc4ccccc34)S1)C(=O)N2 (centres undefined)	TLR4-MyD88 BLA 31, TLR9-MyD88 block 27, NOD2-RIPK2 inh 30 | TLR4 MyD88 cnf inactive | BLA inh HeLa 28 | NOD2-RIPK2 conf inactive | BLA counter-2 inactive
CC(=O)N/N=C/c1cc([N+](=O)[O-])ccc1OCCOc1ccccc1	none
C/C(=N\Nc1ccc([N+](=O)[O-])cc1)c1ccc(O)cc1	TLR4-MyD88 BLA 38, NOD2-RIPK2 inh 29 (no result: TLR9-MyD88 block) | TLR4 MyD88 cnf inactive | BLA inh HeLa 44 | NOD2-RIPK2 conf 42 | BLA counter-2 48
